Experimental data reported in article PMC5968455 (Cancer cell, 2016).
Each block holds one molecule with its values, some of them ahead of it.

Assays:
[1] = test system: patient-derived GBM neural stem cells (GNS); test: Proliferation assay, dose-response series; format: cell-based, human; conditions: for selectivity toward GNS and NS compared with fibroblasts: IC50 of BJ/IC50 of any NS or GNS with the lowest IC50, dose series 0.39–50 µM; for IC50: read-out: potency (IC50) toward GNS, panel of six GNS lines
GNS (G411 and G362) = test: Flow cytometric cell-cycle analysis of DNA content; format: cell-based, human
Outline: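 GNS lines G411 and G362 were grown as adherent monolayers in serum-free medium. They were exposed to test compounds (DRD4 antagonists) at 10 µM or 25 µM, alongside DMSO control, for 48 hr. DNA-content cell-cycle distribution was then analysed.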

GNS, NS and BJ lines = test: Primary screen of neuroactive compounds, growth inhibition; format: cell-based, human; conditions: 5 µM, 5 days; hit = greater than 20% growth inhibition vs DMSO
Outline: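 A 680-compound neuroactive library was screened at 5 µM for 5 days against three human GNS lines, two neural stem cell (NS) lines and BJ fibroblasts. GNS and NS lines were grown as adherent serum-free monolayers. Growth inhibition was calculated relative to DMSO control; a primary hit caused >20% inhibition.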

[2] = test system: subcutaneous implanted tumor (G362); test: Subcutaneous GNS xenograft in NSG mice; format: in vivo, mouse; conditions: 20 mg/kg intraperitoneally; for reduction of average tumor weight at the endpoint: 5 days on, 2 days off, vs vehicle
[3] = test system: normal human NS lines (hf5205 and hf6539); test: Neuronal differentiation of normal NS; format: cell-based; conditions: with sequential withdrawal of EGF and FGF; VGlut1 expression
[4] = test system: G362 cells injected intracranially; test: Intracranial G362 xenograft survival in NSG mice; format: in vivo, mouse
GNS (G362 and G411) = test: LC3B+ puncta immunofluorescence; format: cell-based, human; conditions: 48 hr; L-741,742 10 µM, PNU 96415E 25 µM
Outline: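 Adherent, serum-free GNS cultures (G362, G411) were exposed for 48 hr to test compounds (DRD4 antagonists) at 10 µM or 25 µM, or DMSO. LC3B was immunostained, and cells with large LC3B+ puncta were counted (>200 cells per group). Results are the fraction of cells; n = 3, mean ± SEM, unpaired one-tailed t test.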

G481 = test: Combination index with TMZ; format: cell-based, human; conditions: in combination with TMZ
Outline: (§1)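 Patient-derived glioblastoma stem cell (GNS) cultures were exposed to temozolomide combined with a test compound (DRD4 antagonist). The combination index (CI) was calculated and plotted against fraction affected (Fa) to judge the interaction.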

G362 = test: Combination index with TMZ; format: cell-based, human; conditions: in combination with TMZ
Outline: as §1

adenylate cyclase = test: Forskolin-induced cAMP response in GNS; format: cell-based, human; conditions: G362 cells, forskolin 30 µM
Outline: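 G362 GNS cells were stimulated with forskolin (30 µM) to activate adenylate cyclase. Forskolin was given alone or after pretreatment with a DRD4-selective agonist (30 µM). cAMP level was expressed as fold change versus control; n = 3, mean ± SEM.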

DRD4 receptor = biological target: T1, DRD4 receptor (Homo sapiens, UniProt P21917); test: Block of forskolin-induced cAMP response by DRD4 agonist; format: cell-based; conditions: G362 cells, pretreatment 30 µM, then forskolin 30 µM
T1 sequence (P21917 1-419): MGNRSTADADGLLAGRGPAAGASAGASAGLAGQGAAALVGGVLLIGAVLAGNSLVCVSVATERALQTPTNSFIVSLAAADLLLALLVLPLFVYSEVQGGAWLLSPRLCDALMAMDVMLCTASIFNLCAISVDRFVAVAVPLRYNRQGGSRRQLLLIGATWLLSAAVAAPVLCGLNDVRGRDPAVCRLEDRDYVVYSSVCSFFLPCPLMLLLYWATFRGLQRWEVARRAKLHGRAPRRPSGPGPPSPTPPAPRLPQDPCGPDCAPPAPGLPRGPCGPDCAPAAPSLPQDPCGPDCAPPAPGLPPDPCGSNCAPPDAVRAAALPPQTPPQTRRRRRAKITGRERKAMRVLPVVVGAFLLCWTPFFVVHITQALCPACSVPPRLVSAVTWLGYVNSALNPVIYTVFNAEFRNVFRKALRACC

[5] = test system: non-NS control cells (BJ, Daoy, U-2 OS, C8-D1A); test: Proliferation assay in non-NS control cell lines; format: cell-based; conditions: highest concentration tested 50 µM

Molecule: CCN(CC)CCOc1ccc(Cc2ccccc2)cc1 [N,N-diethyl-2-(4-(phenylmethyl)phenoxy) ethanamine]
selectivity toward GNS and NS compared with fibroblasts [1]: more than 8 fold

Molecule: CCN(CC)CCCC(C)Nc1ccnc2cc(Cl)ccc12 (stereo not shown) [chloroquine]
cell-cycle effect (GNS (G411 and G362)): G0/G1 arrest

Molecule: CSc1ccc2c(c1)N(CCC1CCCCN1C)c1ccccc1S2 (stereo not shown) [thioridazine]
primary screen result (GNS, NS and BJ lines): hits

Molecule: PD 168568
IC50 [1]: 25 to 50 µM

Molecule: O=C(NOC[C@H](O)CO)c1ccc(F)c(F)c1Nc1ccc(I)cc1F [PD 0325901]
cell-cycle effect (GNS (G411 and G362)): G0/G1 arrest

Molecule: CC(C(O)c1ccc(O)cc1)N1CCC(Cc2ccccc2)CC1.CC(C(O)c1ccc(O)cc1)N1CCC(Cc2ccccc2)CC1.O=C(O)C(O)C(O)C(=O)O (stereo not shown) [ifenprodil tartrate]
selectivity against GNS compared with NS [1]: 8 fold | selectivity toward GNS and NS compared with fibroblasts [1]: more than 8 fold

Molecule: Cc1c(C2CCN(CCc3ccccc3)CC2)noc1-c1ccc(Cl)cc1 [L-741,742]
tumor volume growth vs vehicle control [2]: much slower growth | reduction of average tumor weight at the endpoint [2]: 40.9% | neuronal differentiation of NS [3]: dramatically enhanced neuronal differentiation | selectivity against GNS compared with NS [1]: 8 fold | selectivity toward GNS and NS compared with fibroblasts [1]: more than 8 fold | IC50 [1]: 1.5 to 6.2 µM | survival over control ([4]; 25 mg/kg alone, treatment from 1 week after engraftment): modest but significant benefit in survival | survival compared with TMZ alone ([4]; 25 mg/kg combined with TMZ (25 or 12.5 mg/kg gavage)): significantly improved survival | cells showing large LC3B+ puncta (GNS (G362 and G411)): more than 50% | lowest combination index (CI) value (G481): 0.28 | cell-cycle effect (GNS (G411 and G362)): G0/G1 arrest | lowest combination index (CI) value (G362): 0.29

Molecule: CCC(Oc1ccc(Cl)cc1)C(=O)OC1CC2CCC(C1)N2C (racemic) [(±)-tropanyl-2-(4-chlorophenoxy)butanoate]
selectivity toward GNS and NS compared with fibroblasts [1]: more than 8 fold

Molecule: CN1CCN(CCCN2c3ccccc3Sc3ccc(C(F)(F)F)cc32)CC1 [trifluoperazine]
primary screen result (GNS, NS and BJ lines): hits

Molecule: C=C[C@@]1(C)CC(=O)[C@]2(O)[C@@]3(C)[C@@H](O)CCC(C)(C)[C@@H]3[C@H](O)[C@H](OC(C)=O)[C@@]2(C)O1 [Forskolin, forskolin]
increase in cAMP concentration (adenylate cyclase): 2.1 fold

Molecule: Clc1ccc(N2CCN(Cc3c[nH]c4ncccc34)CC2)cc1 [L-745,870]
IC50 [1]: 3.1 to 6.2 µM

Molecule: Cc1cc(C)cc(C(=O)OC2CC3CCC(C2)N3C)c1 (stereo not shown) [tropanyl 3,5-dimethylbenzoate]
selectivity toward GNS and NS compared with fibroblasts [1]: more than 8 fold

Molecule: Nc1ccc(CCN2CCN(c3cccc(C(F)(F)F)c3)CC2)cc1 [LY-165,163]
selectivity toward GNS and NS compared with fibroblasts [1]: more than 8 fold

block of forskolin-induced cAMP response (DRD4 receptor): 31.3%
Molecule: Cc1cccc(NC(=O)CN2CCC(c3ccccn3)CC2)c1 [A412997]

Molecule: CN1[C@@H]2CC[C@H]1C[C@@H](OC(=O)c1cc(Cl)cc(Cl)c1)C2 [MDL-72222]
selectivity toward GNS and NS compared with fibroblasts [1]: more than 8 fold

Molecule: Cl.Cl.Fc1ccc(N2CCN(CCC3OCCc4ccccc43)CC2)cc1 (stereo not shown) [PNU 96415E]
tumor volume growth vs vehicle control [2]: much slower growth | reduction of average tumor weight at the endpoint [2]: 44.3% | selectivity against GNS compared with NS [1]: 8 fold | selectivity toward GNS and NS compared with fibroblasts [1]: more than 8 fold | IC50 [1]: 6.25 µM | sensitivity of non-NS control cells [5]: not sensitive even at the highest concentration tested | cells showing large LC3B+ puncta (GNS (G362 and G411)): more than 50% | lowest combination index (CI) value (G481): 0.32 | cell-cycle effect (GNS (G411 and G362)): G0/G1 arrest | lowest combination index (CI) value (G362): 0.56
